# Shown are actives, neighbours in structure and some others; about 5.8% of the full set was active somewhere.
# GASC1 inh = inhibitors of human demethylase GASC-1 KDM4C. Q9H3R0. GST-KDM4C 2-372, H3K9me3 peptide, LANCE TR-FRET. inhibition, % at 12.5 µM. hit rate 0.15% among 96,000;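 active means mean replicate inhibition above about 25%, with at least 55% of replicates also reaching it, limit read from the data, passing the limit was not always enough; inconclusive means only one of those two conditions met; inactive means neither condition met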
# Target sequence (Q9H3R0 2-372 limits assumed): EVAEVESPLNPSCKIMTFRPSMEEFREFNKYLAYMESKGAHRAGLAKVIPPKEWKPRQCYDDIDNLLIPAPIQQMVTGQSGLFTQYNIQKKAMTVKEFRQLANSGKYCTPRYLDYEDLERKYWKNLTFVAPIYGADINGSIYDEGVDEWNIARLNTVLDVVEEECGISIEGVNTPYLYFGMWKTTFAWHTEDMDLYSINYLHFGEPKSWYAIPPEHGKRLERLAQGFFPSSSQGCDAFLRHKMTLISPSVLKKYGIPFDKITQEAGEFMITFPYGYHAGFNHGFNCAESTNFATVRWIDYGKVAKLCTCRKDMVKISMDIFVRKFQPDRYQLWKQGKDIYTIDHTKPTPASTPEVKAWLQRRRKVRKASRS
#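 Material: N-terminal GST-fused human GASC-1 (KDM4C) fragment, residues 2-372. Input: 10 nM enzyme. Incubation: enzyme reaction 30 min, then detection 60 min, both room temperature. Doses: one test concentration per compound. Read-out basis: inhibition from TR-FRET ratio decrease. Detection: LANCE TR-FRET, excitation 340 nm, emissions 618 and 671 nm.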
# IDH1 mut inh = IDH1 R132H (human) inhibition | hit rate 0.18% among 70,000 | IDH1 R132H reductase, diaphorase/resazurin fluorescence, 60 min | O75874 | inhibition, % at 10 µM | AID 624101; in the data active means inhibition above about 34%; inconclusive means no clear call, values can overlap the other calls; inactive means below about 11%;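 further: 0% = DMSO and 100% = no enzyme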
# Pf Dd2 inh = P. falciparum Dd2 growth inhibition; SYBR Green, 72 h; hits give low values; activity change, % at 10 µM; hit rate 2.3% among 94,000; in the data active means activity change below about -80%; inconclusive means no clear call, values can overlap the other calls
# T cruzi growth = inhibitors of T. cruzi proliferation | inhibition, % at 8.34 µM | hit rate 5.9% among 77,000 | T. cruzi beta-gal in NIH3T3, GalScreen luminescence, 90 h;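 active means mean inhibition above about 93%, with at least 55% of replicates each passing it, limit read from the data, passing the limit was not always enough; inconclusive means only one of those two conditions holds; inactive means neither condition holds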
# Active calls of the source: *; ? = inconclusive; . = no result given.
SMILES,GASC1 inh,IDH1 mut inh,Pf Dd2 inh,T cruzi growth
C[C@H](CO)N1C[C@H](C)[C@H](CN(C)C(=O)c2ccccc2F)Oc2ncc(C#Cc3ccccc3)cc2C1=O,1.2,.,-60.3,-19.0
Cc1cccc(NC(=O)COc2ccc(S(=O)(=O)N3CCCCC3)cc2Cl)c1C,.,0.7,.,.
COc1ccc(C#Cc2ccc3c(c2)O[C@H](CN(C)S(=O)(=O)c2ccccc2F)[C@@H](C)CN([C@@H](C)CO)S3(=O)=O)cc1,-6.2,0.3,-85.7*,.
C[C@@H]1CCCCO[C@@H](CN(C)Cc2ccc(Cl)c(Cl)c2)[C@@H](C)CN([C@H](C)CO)C(=O)c2cc(NC(=O)Nc3ccccc3)ccc2O1,.,.,-8.5,93.6
CCCN(C)C[C@H]1Oc2ncc(C#CC3CC3)cc2C(=O)N([C@H](C)CO)C[C@H]1C,-0.2,0.0,-82.8*,63.3
C[C@@H]1CN([C@@H](C)CO)C(=O)Cc2cc(NC(=O)Nc3ccccc3)ccc2O[C@H]1CN(C)Cc1ccc2c(c1)OCO2,4.3,0.1,-88.5*,3.5
Cc1ccccc1C(=O)Nc1cccc(NC(=O)COc2cc(C)c(Cl)c(C)c2)c1,.,0.4,.,.
C[C@@H]1CCCCO[C@H](CN(C)S(=O)(=O)c2ccccc2)[C@H](C)CN([C@@H](C)CO)C(=O)c2cc(NC(=O)CCCN(C)C)ccc2O1,2.4,89.0*,-6.9,-25.2
C[C@@H]1CN([C@@H](C)CO)C(=O)CCCn2nncc2CO[C@H]1CN(C)S(=O)(=O)c1ccc2c(c1)OCCCO2,.,.,3.7,-43.9
COc1cccc(NC(=O)N2[C@H](CNC(C)C)[C@H](c3ccccc3)[C@@H]2CO)c1,-0.6,.,5.6,21.1
C[C@H](O)C#Cc1ccc2c(c1)O[C@@H](CN(C)Cc1ccncc1)[C@@H](C)CN([C@H](C)CO)S2(=O)=O,-0.2,.,2.1,89.9
C[C@H]1CCCCO[C@H](CN(C)C(=O)Nc2ccc(F)cc2)[C@@H](C)CN([C@@H](C)CO)C(=O)c2cc(NS(=O)(=O)c3ccc(Cl)cc3)ccc2O1,0.1,0.3,-76.0,.
O=C(C[C@H]1C=C[C@@H](NC(=O)CN2CCOCC2)[C@@H](CO)O1)NCCc1ccncc1,-0.1,.,15.2,.
CN(C)CC(=O)N[C@H]1CC[C@H](CCn2cc(CN(C)C)nn2)O[C@H]1CO,91.5*,101.1*,0.9,59.6
C[C@@H]1CN([C@H](C)CO)C(=O)c2cc(NC(=O)Cc3ccccc3)ccc2O[C@@H](C)CCCCO[C@H]1CN(C)C(=O)Nc1cccc2ccccc12,-0.2,0.2,-87.5*,73.2
CO[C@H]1CN(C)C(=O)c2ccc(NC(=O)c3ccc(-c4ccccc4)cc3)cc2OC[C@@H](C)NC[C@@H]1C,-1.8,0.1,-91.9*,-31.8
COc1ccc(CN(C)C[C@H]2OCCCC[C@H](C)Oc3ccc(NS(=O)(=O)c4ccc(OC)cc4)cc3C(=O)N([C@@H](C)CO)C[C@H]2C)cc1,1.4,-0.8,-83.2*,.
COc1ccc(S(=O)(=O)Nc2ccc3c(c2)CC(=O)N([C@@H](C)CO)C[C@H](C)[C@@H](CN(C)Cc2ccc(C(=O)Nc4ccccc4N)cc2)O3)cc1,-2.3,0.1,-88.1*,.
O=C(NC[C@@H]1[C@H](c2ccccc2)[C@H](CO)N1C(=O)C1CC1)NC1CCCC1,-1.3,.,10.6,36.3
CO[C@H]1CN(C)C(=O)c2ccc(NC(=O)C3CCCCC3)cc2OC[C@@H](C)N(Cc2cccnc2)C[C@H]1C,1.5,0.3,-17.1,48.1
C[C@@H]1CN([C@@H](C)CO)C(=O)c2cc(NC(=O)Cc3ccccc3)ccc2O[C@@H](C)CCCCO[C@@H]1CN(C)C(=O)Nc1cccc2ccccc12,-2.2,4.4,-94.4*,0.6
CC(C)CC#Cc1ccc2c(c1)O[C@@H](CN(C)Cc1cccc(F)c1)[C@@H](C)CN([C@@H](C)CO)S2(=O)=O,-0.2,0.1,-55.0,47.7
O=C(NC[C@H]1N[C@@H](CO)[C@H]1c1ccc(-c2ccccc2)cc1)c1ccccc1F,-3.4,.,-32.3,75.5
CCC(=O)N1CC2(C1)[C@H](c1ccccc1)[C@H](CO)N2C(=O)c1ccncc1,-0.4,.,11.6,.
CO[C@H]1CN(C)C(=O)c2ccc(NC(=O)c3ccc(F)cc3)cc2OC[C@@H](C)N(C(C)=O)C[C@H]1C,-1.3,0.0,-1.1,6.8
SMILES,GASC1 inh,IDH1 mut inh,Pf Dd2 inh,T cruzi growth
C[C@H](CO)N1C[C@H](C)[C@H](CN(C)Cc2ccc3c(c2)OCO3)OCc2ccccc2-c2c(n(C)c3ccccc23)C1=O,-1.8,.,-55.0,.
Cc1ccc(-c2ccc([C@H]3[C@H](CO)N4CCCCN(S(=O)(=O)c5ccccc5C)C[C@@H]34)cc2)cc1,0.0,.,-48.4,75.3
COc1cccc(CN2[C@H](CO)[C@H](c3ccccc3)C23CN(C(=O)C2CCC2)C3)c1,0.6,.,-3.2,.
C[C@@H]1CN([C@H](C)CO)C(=O)c2cccc(NC(=O)CCCCCC(=O)Nc3ccccc3N)c2O[C@@H]1CN(C)C(=O)Nc1ccc(C(F)(F)F)cc1,0.7,.,-88.0*,.
C[C@@H]1CN([C@@H](C)CO)C(=O)c2cc(NC(=O)c3ccncc3)ccc2O[C@@H](C)CCCCO[C@@H]1CN(C)S(=O)(=O)c1ccc(Cl)cc1,0.1,.,-68.7,38.2
COCCNC(=O)C[C@@H]1CC[C@H]2[C@@H](COc3ccc(NS(=O)(=O)c4ccc(Cl)cc4)cc3C(=O)N2C)O1,-0.6,.,8.1,20.0
O=C(NCC[C@@H]1CC[C@@H](NS(=O)(=O)c2ccc(Cl)cc2)[C@H](CO)O1)c1ccc2c(c1)OCO2,0.9,0.2,-2.6,21.6
C[C@@H]1CCCCO[C@@H](CN(C)S(=O)(=O)c2ccc(Cl)cc2)[C@@H](C)CN([C@H](C)CO)C(=O)c2cc(NC(=O)Cc3ccccc3)ccc2O1,9.7,1.1,-82.9*,45.1
CC(=O)N(C)C[C@H]1Oc2cc(Br)ccc2S(=O)(=O)N([C@H](C)CO)C[C@@H]1C,-1.0,3.6,36.1,-13.7
CO[C@H]1CN(C)C(=O)c2ccc(NC(=O)C3CCCC3)cc2OC[C@H](C)N(C(C)=O)C[C@H]1C,47.3*,0.5,.,.
O=C(Nc1cccc(C(=O)OC2Cc3ccccc3C2=O)c1)c1ccccc1 (stereo not drawn),.,-0.1,.,.
COc1ccc2c3c([nH]c2c1)[C@H](CO)N(C(C)=O)CC31CCN(C(=O)Nc2ccccc2F)CC1,0.4,.,-88.8*,.
C[C@@H]1CCCCO[C@@H](CN(C)Cc2ccc(Cl)c(Cl)c2)[C@H](C)CN([C@H](C)CO)C(=O)c2cc(NS(=O)(=O)c3ccc(F)cc3)ccc2O1,0.8,.,-83.6*,86.9
CCCN(C)C[C@H]1OCCCC[C@@H](C)Oc2ccc(NS(=O)(=O)c3c(C)noc3C)cc2C(=O)N([C@@H](C)CO)C[C@H]1C,-1.0,-0.3,-85.3*,.
Cc1noc(C)c1NC(=O)N(C)C[C@@H]1OCCCC[C@@H](C)Oc2ccc(NS(=O)(=O)c3cccs3)cc2C(=O)N([C@@H](C)CO)C[C@H]1C,1.8,-0.5,-2.8,20.1

# Bioassay records deposited in PubChem BioAssay by Broad Institute.
